Measured values: publication PMC2215654 (The Journal of General Physiology, 1984)
Where two headings read alike, the source gives them in different places.

Tests used:
[1] = test system: red cells (net chloride permeability); experiment: Net KCl flux with valinomycin into low chloride medium, 0C; type: cell-based, human
Summary of the method: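 Nystatin-treated high-Cl cells were washed in 150K, then 10K-Hi. Net K+ efflux was measured at 0°C, 0.1% hematocrit, in 10K-Hi with 1.33% ethanol, started by adding graded valinomycin, with or without 10 uM DIDS. K+ was read by flame photometry and taken as net KCl efflux. PK/PCl came from Goldman-equation fits, with PK linear in valinomycin and PK = 0.5 PRb.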

[2] = test system: red cells (valinomycin-induced Rb+ exchange); experiment: 86Rb exchange with valinomycin, 0C; type: cell-based, human
Summary of the method: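 Human red cells washed in 150 mM NaCl, 2 mM KCl, 20 mM HEPES pH 7.4, then loaded 17 h at 37°C (50% hematocrit) with ~5 uCi/ml 86Rb in 5 mM adenosine/chloramphenicol buffer. Efflux ran at 0°C, 0.1% hematocrit, in 48 mM NaCl/112 mM KCl/5 mM HEPES pH 7.2 with 1.33% ethanol. Valinomycin was added last, with or without 10 uM DIDS. Timed samples were centrifuged to give the efflux rate constant.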

[3] = target: T1, human erythrocyte anion exchange protein (band 3) (Homo sapiens, UniProt P02730); experiment: H2DIDS inhibition of chloride exchange in resealed ghosts with Cli < Clo, 0C; type: cell-based
T1 sequence (P02730 1-911): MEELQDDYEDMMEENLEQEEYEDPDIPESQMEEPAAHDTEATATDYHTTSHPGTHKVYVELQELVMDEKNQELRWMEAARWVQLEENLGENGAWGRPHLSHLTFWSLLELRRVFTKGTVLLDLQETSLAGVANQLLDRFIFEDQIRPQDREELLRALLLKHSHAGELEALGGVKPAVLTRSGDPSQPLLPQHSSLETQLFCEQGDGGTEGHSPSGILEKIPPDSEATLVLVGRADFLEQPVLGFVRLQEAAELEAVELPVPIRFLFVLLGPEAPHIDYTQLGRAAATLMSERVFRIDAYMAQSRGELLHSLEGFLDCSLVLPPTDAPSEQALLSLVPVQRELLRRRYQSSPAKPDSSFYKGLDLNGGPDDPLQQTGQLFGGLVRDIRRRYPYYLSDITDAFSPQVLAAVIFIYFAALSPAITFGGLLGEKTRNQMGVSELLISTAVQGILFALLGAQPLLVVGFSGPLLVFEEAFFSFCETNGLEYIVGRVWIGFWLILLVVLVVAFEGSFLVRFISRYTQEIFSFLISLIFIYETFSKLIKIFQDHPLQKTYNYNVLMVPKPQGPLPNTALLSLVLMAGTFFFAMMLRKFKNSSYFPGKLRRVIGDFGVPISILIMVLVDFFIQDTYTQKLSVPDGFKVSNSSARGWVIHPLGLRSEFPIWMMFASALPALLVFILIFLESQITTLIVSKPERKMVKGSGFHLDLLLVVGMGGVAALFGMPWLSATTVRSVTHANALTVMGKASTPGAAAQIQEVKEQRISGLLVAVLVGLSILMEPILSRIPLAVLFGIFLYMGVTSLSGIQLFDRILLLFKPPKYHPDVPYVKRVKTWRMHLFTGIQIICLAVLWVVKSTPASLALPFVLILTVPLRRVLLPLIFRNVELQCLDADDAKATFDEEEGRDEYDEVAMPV
Summary of the method: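 Washed cells were lysed at 0°C in 3.5 mM acetic acid, 4 mM MgSO4, 1 mM EGTA. Tris/KCl/sodium citrate was added for 10 or 60 mM internal Cl; after 10 min at 0°C, ghosts were resealed 45 min at 37°C. They were washed in 60 mM NaCl, 60 mM Na citrate, 5 mM HEPES, 5 mM glucose, MgSO4, pH 7.2. 36Cl efflux with graded H2DIDS was measured at 0°C; ID50 came from Dixon-plot x-intercepts.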

[4] = target: T1, human erythrocyte anion exchange protein (band 3); type: cell-based; conditions: Table III mean
Summary of the method: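 Washed cells in 60K-Hi (pH 7.2) were pretreated 45 min at 37°C, 10% hematocrit, with 2.5 uM (low pH) or 5 uM (high pH) H2DIDS. They were albumin-washed, nystatin-treated (75 ug/ml, 10 min each in 60K-Hi then 60K-Lo, 0°C) and washed into 60K-Lo at pH 7.2 or 9.0. 36Cl efflux with graded H2DIDS and Cl ratios were measured at 0°C in those media. ID50 came from Dixon-plot x-intercepts.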

With `O=S(=O)(O)c1cc(N=C=S)ccc1C=Cc1ccc(N=C=S)cc1S(=O)(=O)O` [DIDS, 4,4'-diisothiocyano-stilbene-2,2'-disulfonic acid] the “plateau net KCl efflux” value ([1]; in the presence of 10 uM DIDS, high valinomycin concentrations) was “greatly reduced”, the “effect on Rb+ exchange” value ([2]; DIDS 10 uM, valinomycin-induced Rb+ exchange) was “no significant effect” and the PRb ([2]; Fig. 7, 10 uM valinomycin with 10 uM DIDS present) was 0.09216 mmol/kg Hb - min - mM.
In the case of `CC(C)[C@@H]1NC(=O)[C@H](C)OC(=O)[C@@H](C(C)C)NC(=O)[C@@H](C(C)C)OC(=O)[C@H](C(C)C)NC(=O)[C@H](C)OC(=O)[C@@H](C(C)C)NC(=O)[C@@H](C(C)C)OC(=O)[C@H](C(C)C)NC(=O)[C@H](C)OC(=O)[C@@H](C(C)C)NC(=O)[C@@H](C(C)C)OC1=O` [valinomycin], the PK/PCl ratio ([1]; 10 uM valinomycin, 10K-Hi medium, assuming PK = 0.5 PRb) is reported as 33, the PK/PCl ratio ([1]; valinomycin, other experiments, medium with 150 mM NaCl and 10 mM KCl) is reported as > 20 and the PRb ([2]; Fig. 7, control cells, 10 uM valinomycin) is reported as 0.09134 mmol/kg Hb - min - mM.
In the case of `O=S(=O)(O)c1cc(N=C=S)ccc1CCc1ccc(N=C=S)cc1S(=O)(=O)O` [H2DIDS, 4,4'-diisothiocyano-1,2-diphenylethane-2,2'-disulfonic acid], the “ID50* (no chloride gradient), mean” value ([3]; Table II mean, extracellular Cl 60 mM, intracellular Cl ~60 mM, 0C) is reported as 0.15 AM, the “ID50 (with chloride gradient Clo > Cli), mean” value ([3]; Table II mean, intracellular Cl averaged 27.8 mM, mean Clo/Cli 2.35, 0C) is reported as 0.21 AM and the “ID50/ID50*, mean” value ([3]; Table II mean, mean Clo/Cli 2.35) is reported as 1.41. For the same molecule, the “increase in ID50 caused by high pH” value ([3]; pH 9.0 versus pH 7.2, chloride ratio nearly invariant with pH) was 30%, the “ID50* (no chloride gradient), mean” value ([4]; extracellular Cl 60 mM, intracellular Cl ~60 mM, 0C) was 0.24 AM and the “ID50 (chloride gradient induced by increasing pH), mean” value ([4]; intracellular Cl averaged 14.4 mM, mean Clo/Cli 4.66, 0C) was 0.47 AM. The “ID50/ID50*, mean” value ([4]; mean Clo/Cli 4.66) was 2.00.
